Test results: ChEMBL document CHEMBL2203082, “Thiorhodamines containing amide and thioamide functionality as inhibitors of the ATP-binding cassette drug transporter P-glycoprotein (ABCB1)” (Bioorg Med Chem, 2012)

Tests used:
[1] = Ratio of permeability from apical to basal side of MDCK2 cells expressing MDR1 assessed as fraction of mass extracted by methanol wash at 5 uM in presence of LSN 335984 to permeability from apical to basal side of MDCK2 cells expressing MDR1 assessed as fraction of mass extracted by methanol wash at 5 uM in absence of LSN 335984; format: ADME, cell-based, Canis lupus familiaris; conditions: dog, mdck-ii
Method in brief: (§1)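 MDCKII-MDR1 cells on Transwell polycarbonate filters (50,000 cells cm−2), used day 6. 5 μM compound added to donor chamber (AB or BA). Donor and receiver sampled after 1 h at 37 °C with nutation. Cell-associated fraction taken by methanol extraction of monolayer after AB flux. Quantified by LC-MS/MS. ±SD.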

[2] = Permeability from apical to basal side of MDCK2 cells expressing MDR1 assessed as fraction of mass extracted by methanol wash at 5 uM after 1 hr by LC-MS/MS analysis in presence of LSN 335984; format: ADME, cell-based, Canis lupus familiaris; conditions: dog, mdck-ii; method in brief: as §1
[3] = Permeability from apical to basal side of MDCK2 cells expressing MDR1 assessed as fraction of mass extracted by methanol wash at 5 uM after 1 hr by LC-MS/MS analysis; format: ADME, cell-based, Canis lupus familiaris; conditions: dog, mdck-ii; method in brief: as §1
[4] = Ratio of permeability from basal to apical side of MDCK2 cells expressing MDR1 in absence of LSN 335984 to permeability from basal to apical side of MDCK2 cells expressing MDR1 in presence of LSN 335984; format: ADME, cell-based, Canis lupus familiaris; conditions: dog, mdck-ii; method in brief: as §1
[5] = Permeability from basal to apical side of MDCK2 cells expressing MDR1 at 5 uM after 1 hr by LC-MS/MS analysis; format: ADME, cell-based, Canis lupus familiaris, MDCK-II; conditions: dog, MDCK-MDR1; read-out: permeability; method in brief: as §1
[6] = Permeability from apical to basal side of MDCK2 cells expressing MDR1 at 5 uM after 1 hr by LC-MS/MS analysis; format: ADME, cell-based, Canis lupus familiaris, MDCK-II; conditions: dog, MDCK-MDR1; read-out: permeability; method in brief: as §1
[7] = n-Octanol-water partition coefficient, log P of the compound at pH 7.4 by shake flask method; format: physicochemical
[8] = molecular target: T1, ATP-dependent translocase ABCB1 (Homo sapiens, UniProt P08183); test: Inhibition of MDR1 transfected in MDCK2 cells assessed as inhibition of [3H]vinblastine efflux incubated for 30 mins prior to [3H]vinblastine addition by scintillation counting; format: cell-based, MDCK-II
Method in brief: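 Transwell MDCKII-MDR1 monolayers on day 6, rinsed 10 min in DPBSH at 37 °C. Conditioned with compound at 1 × 10−10 to 1 × 10−5 M in BSA/DPBSH. [3H]-vinblastine added to the basolateral side. Apical buffer replaced every 10 min, and apical [3H] counted by scintillation. IC50 calculated from the curve.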

P-gp (MDR1, ABCB1) [9] = molecular target: T2, P-gp (MDR1, ABCB1) (Homo sapiens, UniProt P08183); test: Inhibition of MDR1 transfected in MDCK2 cells assessed as increase in calcein AM uptake at 2.5*10^-5 M incubated for 30 mins prior to calcein AM influx measured after 20 mins by fluorimetric analysis relative to LSN 335984; format: cell-based, MDCK-II; conditions: dog, MDCK2 cells transfected with MDR1, probe calcein AM
Method in brief: (§2)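 MDCKII-MDR1 cells (passage 16-42) seeded 40,000 cells/well, used day 4. Washed with DPBS plus 10−2 M Hepes pH 7.4, then incubated 30 min at 37 °C with compound in this buffer with 4.3 mg mL−1 BSA. Compound solution then replaced with one also holding 0.5 μg mL−1 calcein AM, 20 min more.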

P-gp (MDR1, ABCB1) [10] = molecular target: T2, P-gp (MDR1, ABCB1); test: Inhibition of MDR1 transfected in MDCK2 cells assessed as increase in calcein AM uptake at 5*10^-6 M incubated for 30 mins prior to calcein AM influx measured after 20 mins by fluorimetric analysis relative to LSN 335984; format: cell-based, MDCK-II; conditions: dog, MDCK2 cells transfected with MDR1, probe calcein AM; method in brief: as §2
[11] = molecular target: T1, ATP-dependent translocase ABCB1; test: Inhibition of MDR1 transfected in MDCK2 cells assessed as increase in calcein AM uptake incubated for 30 mins prior to calcein AM influx measured after 20 mins by fluorimetric analysis; format: cell-based, MDCK-II
[12] = molecular target: T1, ATP-dependent translocase ABCB1; test: Inhibition of human His10-tagged P-gp ATPase activity expressed in BHK cells assessed as verapamil-induced inorganic phosphate release incubated for 15 mins prior to verapamil addition by spectrophotometric analysis; format: cell-based
Method in brief: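 P-gp-His10 stably expressed in BHK cells, Ni-chelate purified and mixed 1:1 with 10 mg/ml sheep brain phosphatidylethanolamine. Pre-incubated with compound 15 min at 20 °C. […] Released inorganic phosphate measured.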

[13] = molecular target: P-gp (ABCB1) ATPase activity (Homo sapiens, UniProt P08183); test: Binding affinity to human His10-tagged P-gp expressed in BHK cells assessed as induction of ATPase activity measured as inorganic phosphate release by spectrophotometric analysis relative to control; format: cell-based; conditions: read-out: FC
Sequence of P-gp (ABCB1) ATPase activity (P08183 whole entry): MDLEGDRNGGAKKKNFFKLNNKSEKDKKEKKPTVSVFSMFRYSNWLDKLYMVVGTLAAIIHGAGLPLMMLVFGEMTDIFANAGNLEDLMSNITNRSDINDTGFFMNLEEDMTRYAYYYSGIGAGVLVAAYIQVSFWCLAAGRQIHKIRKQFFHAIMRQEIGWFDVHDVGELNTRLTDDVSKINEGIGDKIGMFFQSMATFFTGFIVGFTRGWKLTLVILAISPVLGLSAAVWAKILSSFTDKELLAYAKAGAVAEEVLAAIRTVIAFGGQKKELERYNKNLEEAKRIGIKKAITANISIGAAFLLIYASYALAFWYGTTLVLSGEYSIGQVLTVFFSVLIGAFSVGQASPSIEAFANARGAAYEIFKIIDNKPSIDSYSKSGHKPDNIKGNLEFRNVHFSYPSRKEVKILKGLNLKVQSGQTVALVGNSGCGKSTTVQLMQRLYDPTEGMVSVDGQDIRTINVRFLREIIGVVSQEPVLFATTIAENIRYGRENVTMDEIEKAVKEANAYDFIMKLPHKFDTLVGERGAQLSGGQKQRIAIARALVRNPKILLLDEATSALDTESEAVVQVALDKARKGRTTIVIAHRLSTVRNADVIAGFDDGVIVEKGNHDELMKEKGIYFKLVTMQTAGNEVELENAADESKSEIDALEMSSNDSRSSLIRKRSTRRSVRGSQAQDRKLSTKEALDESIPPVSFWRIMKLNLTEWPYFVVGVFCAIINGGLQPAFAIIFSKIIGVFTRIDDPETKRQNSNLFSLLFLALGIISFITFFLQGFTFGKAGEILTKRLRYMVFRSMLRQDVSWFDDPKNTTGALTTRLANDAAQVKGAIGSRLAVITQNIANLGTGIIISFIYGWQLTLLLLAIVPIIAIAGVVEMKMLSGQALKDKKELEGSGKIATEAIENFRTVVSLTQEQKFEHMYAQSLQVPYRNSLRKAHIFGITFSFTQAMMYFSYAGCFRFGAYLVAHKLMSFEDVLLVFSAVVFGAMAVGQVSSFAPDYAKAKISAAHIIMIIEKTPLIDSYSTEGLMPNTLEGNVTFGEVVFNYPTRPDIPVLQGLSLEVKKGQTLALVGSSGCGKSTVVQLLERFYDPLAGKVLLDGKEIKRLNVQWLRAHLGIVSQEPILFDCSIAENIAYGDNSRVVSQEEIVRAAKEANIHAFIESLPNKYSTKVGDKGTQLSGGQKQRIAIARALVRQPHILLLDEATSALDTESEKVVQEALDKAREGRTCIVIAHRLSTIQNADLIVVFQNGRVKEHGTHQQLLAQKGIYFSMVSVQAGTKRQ

T1 sequence (P08183 whole entry): as above
T2 sequence (P08183 whole entry): as above

SMILES	Ratio [1]	permeability [2] [%]	permeability [3] [%]	Ratio [4]	Papp B→A at 1 h, 5 µM [5] [×10⁻⁶ cm/s]	Papp A→B at 1 h, 5 µM [6] [×10⁻⁶ cm/s]	logD [7]	IC50 [8] [µM]	inhibition at 20 min, 25 µM (P-gp (MDR1, ABCB1) [9]) [%]	inhibition at 20 min, 5 µM (P-gp (MDR1, ABCB1) [10]) [%]	IC50 [11] [µM]	IC50 [12] [µM]	fold induction [13]
CN1CCC(C)(C)c2cc3c(-c4ccc(C(=O)N5CCCCC5)s4)c4ccc(=[N+](C)C)cc-4sc3cc21.F[P-](F)(F)(F)(F)F	5.2	45	8.6	31	23	≤ 0.1	1.7	5.6	64	0	13	1.1	< 2
C[N+](C)=c1ccc2c(-c3ccc(C(=O)N4CCCCC4)s3)c3cc4c5c(c3sc-2c1)CCCN5CCC4.F[P-](F)(F)(F)(F)F	6.1	42	6.9	27	22	≤ 0.1	1.4	–	41	0	56	–	4.1
CN1CCC(C)(C)c2cc3c(-c4ccc(C(=S)N5CCCCC5)s4)c4ccc(=[N+](C)C)cc-4sc3cc21.F[P-](F)(F)(F)(F)F	1.8	62	34	170	3.4	≤ 0.1	2.6	8.9	64	0	9.3	1.7	< 2
CCN(CC)C(=S)c1ccc(-c2c3ccc(=[N+](C)C)cc-3sc3cc4c(cc23)C(C)(C)CCN4C)s1.F[P-](F)(F)(F)(F)F	1.2	64	52	69	6.9	≤ 0.1	2.7	8.7	64	0	8.8	–	4.3
CCN(CC)C(=S)c1ccc(-c2c3ccc(=[N+](C)C)cc-3sc3c4c5c(cc23)CCCN5CCC4)s1.F[P-](F)(F)(F)(F)F	1.8	45	25	24	6.5	≤ 0.1	1.7	–	41	0	9.6	–	4.6
CN(C)c1ccc2c(-c3ccc(C(=O)N4CCCCC4)s3)c3ccc(=[N+](C)C)cc-3sc2c1	–	–	–	–	–	–	1.5	–	–	–	–	–	–
CCN(CC)C(=S)c1ccc(-c2c3ccc(=[N+](C)C)cc-3sc3cc(N(C)C)ccc23)s1.F[P-](F)(F)(F)(F)F	5.1	56	11	41	21	≤ 0.1	1.2	–	3	0	14	–	12.1
CCN(CC)C(=O)c1ccc(-c2c3ccc(=[N+](C)C)cc-3sc3cc4c(cc23)C(C)(C)CCN4C)s1.F[P-](F)(F)(F)(F)F	3.3	33	10	14	37	≤ 0.1	1.4	8	64	0	7.1	–	4.7
C[N+](C)=c1ccc2c(-c3ccc(C(=S)N4CCCCC4)s3)c3cc4c5c(c3sc-2c1)CCCN5CCC4.F[P-](F)(F)(F)(F)F	–	64	31	–	8.3	≤ 0.1	–	–	41	0	–	–	–
CCN(CC)C(=O)c1ccc(-c2c3ccc(=[N+](C)C)cc-3sc3c4c5c(cc23)CCCN5CCC4)s1.F[P-](F)(F)(F)(F)F	4.8	28	5.8	12	21	≤ 0.1	1.9	–	41	0	10	–	5.6
CCN(CC)C(=O)c1ccc(-c2c3ccc(=[N+](C)C)cc-3sc3cc(N(C)C)ccc23)s1	–	–	–	–	–	–	1.2	–	–	–	–	–	–
